Laboratory results taken from PMC6858927 (Investigational new drugs, 2019).

Test system: MV4–11
Assay: MTT cell viability assay, AML cell line
Format: cell-based
Conditions: Homo sapiens, MV4-11, 72 h, read-out: mean IC50
Procedure, shortened: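 FLT3-ITD+ human AML lines (MOLM13-Res is a FLT3-inhibitor-resistant MOLM13 derivative carrying D835Y) were exposed to DMSO or increasing concentrations of test compound. MTT viability was read 72 h after drug addition. Response was expressed as mean percentage of DMSO-treated control at each concentration, with 3–6 replicates, and plotted as mean ± SD, n=12.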

`C1=C/COCc2cc(ccc2OCCN2CCCC2)Nc2nccc(n2)-c2cccc(c2)COC/1` [Pacritinib, 11-(2-pyrrolidin-1-yl-ethoxy)-14,19-dioxa-5,7,26-triaza-tetracyclo[19.3.1.1(2,6). 1(8,12)]heptacosa-1(25),2(26),3,5,8,10,12(27),16,21,23-decaene] was tested. Which IC50 did it give?
The IC50 was 33 nM.
